In ChEMBL document CHEMBL4020757, “Lathyrol and epoxylathyrol derivatives: Modulation of Cdr1p and Mdr1p drug-efflux transporters of Candida albicans in Saccharomyces cerevisiae model” (Bioorg Med Chem, 2017):
≈ marks a conversion by molar mass, not a printed value.

Columns and labels:
Saccharomyces cerevisiae [1] = experiment: Synergistic antifungal activity against Saccharomyces cerevisiae AD1-8u(-) assessed as ratio of compound MIC80 in combinantion with fluconazole to compound alone MIC80 by checkerboard method; type: functional
Summary of the method: (§1)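 Checkerboard per CLSI with 10⁴ cells of AD-CDR1, AD-MDR1 or AD1-8u⁻, grown 48 h at 30 °C. Fluconazole 4-209 μM crossed with compound 0.25-400 μM, growth read by optical density. Compound FIC is the compound MIC in combination with fluconazole divided by its MIC alone.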

Candida albicans [2] = experiment: Inhibition of Candida albicans MDR1 expressed in Saccharomyces cerevisiae AD assessed as reduction in nile red dye efflux at 70 uM after 30 mins by flow cytometry relative to control
Summary of the method: (§2)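 AD-CDR1 or AD-MDR1 cells grown in YEPD at 30 °C with shaking from OD600 0.1 to 0.25, then resuspended as a 5% suspension in 1:2 YEPD:water. Nile Red (final 7 μM) added with or without compound at 70 μM, 30 min at 30 °C. Cells washed twice and 10,000 cells analysed by flow cytometry. Efflux rate expressed relative to untreated control cells. Means ± SD, three independent experiments.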

Saccharomyces cerevisiae [3] = experiment: Resistance index, ratio of MIC80 for Saccharomyces cerevisiae AD over-expressing Candida albicans CDR1 to MIC80 for Saccharomyces cerevisiae AD1-8u(-); type: functional
Summary of the method: (§3)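 Yeast (10⁴ cells) grown in YEPD at 30 °C for 48 h with inhibitors at 0.25-400 μM (DMSO stocks); growth read by optical density, inhibitor-free growth set as 100%. MIC80 = concentration giving 80% growth inhibition. RI = MIC80 in AD-CDR1 or AD-MDR1 divided by MIC80 in control AD1-8u⁻. Means ± SD, duplicate samples, at least three independent experiments.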

Saccharomyces cerevisiae [4] = experiment: Antifungal activity against Saccharomyces cerevisiae AD over-expressing Candida albicans MDR1 after 48 hrs; type: functional; summary of the method: as §3
Saccharomyces cerevisiae [5] = experiment: Resistance index, ratio of MIC80 for Saccharomyces cerevisiae AD over-expressing Candida albicans MDR1 to MIC80 for Saccharomyces cerevisiae AD1-8u(-); type: functional; summary of the method: as §3
Candida albicans [6] = experiment: Inhibition of Candida albicans CDR1 expressed in Saccharomyces cerevisiae AD assessed as reduction in nile red dye efflux at 70 uM after 30 mins by flow cytometry relative to control; summary of the method: as §2
Saccharomyces cerevisiae [7] = experiment: Antifungal activity against Saccharomyces cerevisiae AD1-8u(-) after 48 hrs; type: functional
Summary of the method: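 S. cerevisiae AD1-8u⁻ control strain revived from glycerol stock on YEPD plates and grown in YEPD at 30 °C. 10⁴ cells exposed to compound at 0.25-400 μM for 48 h at 30 °C. Growth read as optical density, with no-inhibitor growth as 100%. MIC80 is the concentration giving 80% growth inhibition. Means ± SD of duplicates from at least three independent experiments.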

Candida albicans [8] = experiment: Inhibition of Candida albicans MDR1 expressed in Saccharomyces cerevisiae AD assessed as ratio of compound MIC80 in combinantion with fluconazole to compound alone MIC80 for Saccharomyces cerevisiae AD by checkerboard method; summary of the method: as §1
Candida albicans [9] = experiment: Inhibition of Candida albicans CDR1 expressed in Saccharomyces cerevisiae AD assessed as potentiation of fluconazole-induced antifungal activity against Saccharomyces cerevisiae AD by checkerboard method
Summary of the method: (§4)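 Checkerboard per CLSI in AD1-8u⁻ control, AD-CDR1 or AD-MDR1 cells (10⁴ cells) grown 48 h at 30 °C. Fluconazole 4-209 μM crossed with compound 0.25-400 μM. Growth read by optical density. FIC of each agent is its MIC in combination divided by its MIC alone. FICI is the sum of the fluconazole and compound FICs, with values below 0.5 taken as synergy.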

Saccharomyces cerevisiae [10] = experiment: Antifungal activity against Saccharomyces cerevisiae AD over-expressing Candida albicans CDR1 after 48 hrs; type: functional; summary of the method: as §3
[11] = Lipophilicity, log P of the compound; type: physicochemical; conditions: octanol/water
Candida albicans [12] = experiment: Inhibition of Candida albicans CDR1 expressed in Saccharomyces cerevisiae AD assessed as ratio of compound MIC80 in combinantion with fluconazole to compound alone MIC80 for Saccharomyces cerevisiae AD by checkerboard method; summary of the method: as §1
Saccharomyces cerevisiae [13] = experiment: Potentiation of fluconazole-induced antifungal activity against Saccharomyces cerevisiae AD1-8u(-) by checkerboard method; type: functional; summary of the method: as §4
Candida albicans [14] = experiment: Inhibition of Candida albicans MDR1 expressed in Saccharomyces cerevisiae AD assessed as potentiation of fluconazole-induced antifungal activity against Saccharomyces cerevisiae AD by checkerboard method; summary of the method: as §4

Structure (SMILES)	Ratio (Saccharomyces cerevisiae [1])	inhibition (Candida albicans [2])	Ratio (Saccharomyces cerevisiae [3])	MIC80 (Saccharomyces cerevisiae [4])	Ratio (Saccharomyces cerevisiae [5])	inhibition (Candida albicans [6])	MIC80 (Saccharomyces cerevisiae [7])	Ratio (Candida albicans [8])	fractional inhibitory concentration index (FICI) (Candida albicans [9])	MIC80 (Saccharomyces cerevisiae [10])	logP [11]	Ratio (Candida albicans [12])	fractional inhibitory concentration index (FICI) (Saccharomyces cerevisiae [13])	fractional inhibitory concentration index (FICI) (Candida albicans [14])
CCCC(=O)O[C@@H]1[C@@H]2[C@@H](OC(=O)CCC)[C@]3(CC[C@H]4[C@@H](/C=C(\C)C(=O)[C@@]2(OC(=O)CCC)C[C@@H]1C)C4(C)C)CO3	1	85%	0.85	801 µM (≈ 449 µg/mL)	0.89	35%	892 µM (≈ 500 µg/mL)	1	1.4	762 µM (≈ 427 µg/mL)	4.3	1	2	1.3
C=C1CC[C@H]2[C@@H](/C=C(\C)C(=O)[C@@]3(O)C[C@H](C)[C@H](O)[C@@H]3[C@H]1OC(=O)/C=C/c1ccccc1)C2(C)C	1	30%	0.92	1010 µM (≈ 470 µg/mL)	0.93	65%	1080 µM (≈ 500 µg/mL)	1	1.4	993 µM (≈ 461 µg/mL)	3.93	1	2	1.3
CC(=O)O[C@@H]1[C@@H]2[C@@H](OC(C)=O)[C@]3(CC[C@H]4[C@@H](/C=C(\C)C(=O)[C@@]2(OC(C)=O)C[C@@H]1C)C4(C)C)CO3	1	75%	0.98	529 µM (≈ 252 µg/mL)	0.99	20%	525 µM (≈ 250 µg/mL)	1	1.4	519 µM (≈ 247 µg/mL)	2.7	1	2	1.3
C/C1=C\[C@@H]2[C@H](CC[C@]3(CO3)[C@H](OC(=O)c3ccccc3)[C@H]3[C@@H](OC(=O)c4ccccc4)[C@@H](C)C[C@]3(O)C1=O)C2(C)C	1	80%	0.89	880 µM (≈ 492 µg/mL)	0.98	25%	896 µM (≈ 501 µg/mL)	1	1.4	803 µM (≈ 449 µg/mL)	4.6	1	2	1.3
C/C1=C\[C@@H]2[C@H](CC[C@]3(CO3)[C@H](O)[C@H]3[C@@H](O)[C@@H](C)C[C@]3(O)C1=O)C2(C)C	1	85%	4	2800 µM (≈ 981 µg/mL)	4	30%	714 µM (≈ 250 µg/mL)	1	1.4	2800 µM (≈ 981 µg/mL)	1.91	1	2	1.3
C=C1CC[C@H]2[C@@H](/C=C(\C)C(=O)[C@@]3(O)C[C@H](C)[C@H](O)[C@@H]3[C@H]1O)C2(C)C	1	30%	1.01	1480 µM (≈ 494 µg/mL)	0.98	40%	1500 µM (≈ 502 µg/mL)	1	1.4	1520 µM (≈ 510 µg/mL)	1.48	1	2	1.3
CCCCC(CC)C(=O)O[C@@H]1[C@@H]2[C@@H](OC(=O)C(CC)CCCC)[C@]3(CC[C@H]4[C@@H](/C=C(\C)C(=O)[C@@]2(O)C[C@@H]1C)C4(C)C)CO3 (stereo partly specified)	1	20%	0.96	800 µM (≈ 482 µg/mL)	0.96	30%	830 µM (≈ 500 µg/mL)	1	1.4	799 µM (≈ 482 µg/mL)	6.45	1	2	1.3
C=C1CC[C@H]2[C@@H](/C=C(\C)C(=O)[C@@]3(O)C[C@H](C)[C@H](O)[C@@H]3[C@H]1OC(=O)c1cccc(OC)c1)C2(C)C	1	35%	0.92	1120 µM (≈ 526 µg/mL)	1.05	80%	1070 µM (≈ 500 µg/mL)	1	1.4	992 µM (≈ 465 µg/mL)	3.42	1	2	1.3
C=C1CC[C@H]2[C@@H](/C=C(\C)C(=O)[C@@]3(O)C[C@H](C)[C@H](O)[C@@H]3[C@H]1OC(=O)c1ccc(C(F)(F)F)cc1)C2(C)C	1	15%	0.91	896 µM (≈ 454 µg/mL)	0.9	70%	988 µM (≈ 500 µg/mL)	1	1.4	900 µM (≈ 456 µg/mL)	4.16	1	2	1.3
C/C1=C\[C@@H]2[C@H](CC[C@]3(CO3)[C@H](OC(=O)c3ccc(C)cc3)[C@H]3[C@@H](OC(=O)c4ccc(C)cc4)[C@@H](C)C[C@]3(O)C1=O)C2(C)C	1	25%	0.92	803 µM (≈ 471 µg/mL)	0.94	30%	853 µM (≈ 500 µg/mL)	1	1.4	789 µM (≈ 463 µg/mL)	5	1	2	1.3
C/C1=C\[C@@H]2[C@H](CC[C@]3(CO3)[C@H](OC(=O)Cc3ccccc3)[C@H]3[C@@H](OC(=O)Cc4ccccc4)[C@@H](C)C[C@]3(O)C1=O)C2(C)C	1	15%	0.88	788 µM (≈ 462 µg/mL)	0.92	10%	853 µM (≈ 500 µg/mL)	1	1.4	756 µM (≈ 444 µg/mL)	4.91	1	2	1.3
COc1ccc(C(=O)O[C@@H]2[C@@H]3[C@@H](OC(=O)c4ccc(OC)cc4)[C@]4(CC[C@H]5[C@@H](/C=C(\C)C(=O)[C@@]3(O)C[C@@H]2C)C5(C)C)CO4)cc1	1	80%	0.95	861 µM (≈ 533 µg/mL)	1.06	10%	809 µM (≈ 501 µg/mL)	1	1.4	776 µM (≈ 480 µg/mL)	4.51	1	2	1.3
CCCC(=O)O[C@@H]1[C@@H]2[C@@H](OC(C)=O)[C@]3(CC[C@H]4[C@@H](/C=C(\C)C(=O)[C@@]2(OC(C)=O)C[C@@H]1C)C4(C)C)CO3	1	25%	–	901 µM (≈ 455 µg/mL)	0.9	10%	992 µM (≈ 501 µg/mL)	1	1.4	1000 µM (≈ 505 µg/mL)	2.5	1	2	1.3
